Experimental data reported in ChEMBL document CHEMBL4689842, “EUbOPEN Chemogenomics Library wave 1” (2021).
Where “and” joins values, the source holds several entries; their conditions need not be identical. Equal values may be shown once.

Test system: Fibroblast
Experiment: Multiplex assay against human fibroblast
Assay type: toxicity, cell-based
Conditions: 10 µM, compound concentration 10 uM
How it was run: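 Live cells carried four stains from seeding: Hoechst33342, BioTracker Green Microtubule Cytoskeleton Dye, MitoTracker Red and Annexin V Alexa Fluor 680. They were imaged on a CQ1 microscope at 37°C and 5% CO2 after compound addition. Using CellPathfinder machine-learning gating, cells were split into Hoechst high-intensity objects or normal cells, normal cells into healthy, pyknosed or fragmented nuclei, and pyknosed cells into mitotic or apoptotic; tubulin, mitochondrial-mass and membrane-permeability phenotypes are per cents of healthy-nucleus cells.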

CCn1c(=O)c(-c2ccc(Cl)cc2Cl)cc2cnc(Nc3ccc(N4CCNCC4)c(F)c3)nc21
Population Apoptotic (%) (12 h, replicate 1): 33% and 53% and 60%
Population Fragmented Nuclei (%) (12 h, replicate 1): 33% and 37% and 26%
Population Healthy Nuclei (%) (12 h, replicate 1): 39% and 46% and 56%
Population Hoechst High Intensity Objects (%) (12 h, replicate 1): 69% and 59% and 37%
Population Mitochondria Different-Phenotype (%) (12 h, replicate 1): 11% and 6% and 5%
Population Mitotic Cells (%) (12 h, replicate 1): 66% and 46% and 39%
Population Normal (%) (12 h, replicate 1): 30% and 41% and 62%
Population Pyknosed Nuclei (%) (12 h, replicate 1): 27% and 16%
Population Fragmented Nuclei (%) (12 h, replicate 2): 44% and 57% and 61%
Population Healthy Nuclei (%) (12 h, replicate 2): 18% and 35% and 19%
Population Hoechst High Intensity Objects (%) (12 h, replicate 2): 50% and 51% and 70%
Population Normal (%) (12 h, replicate 2): 50% and 48% and 29%
Total Cell Count (12 h, replicate 2): 206 and 112 and 242
Population Apoptotic (%) (24 h, replicate 1): 47% and 66% and 63%
Population Fragmented Nuclei (%) (24 h, replicate 1): 40% and 37% and 23%
Population Healthy Nuclei (%) (24 h, replicate 1): 32% and 38% and 58%
Population Hoechst High Intensity Objects (%) (24 h, replicate 1): 72% and 65% and 42%
Population Mitochondria Different-Phenotype (%) (24 h, replicate 1): 14% and 20% and 7%
Population Mitotic Cells (%) (24 h, replicate 1): 52% and 33% and 36%
Population Normal (%) (24 h, replicate 1): 27% and 34% and 57%
Population Pyknosed Nuclei (%) (24 h, replicate 1): 24% and 17%
Population Tubulin-Different-Phenotype (%) (24 h, replicate 1): 33% and 32%
Total Cell Count (24 h, replicate 1): 236 and 703 and 456
Population Apoptotic (%) (24 h, replicate 2): 100% and 71% and 73%
Population Fragmented Nuclei (%) (24 h, replicate 2): 41% and 62% and 53%
Population Healthy Nuclei (%) (24 h, replicate 2): 31% and 23% and 24%
Population Hoechst High Intensity Objects (%) (24 h, replicate 2): 44% and 54% and 74%
Population Normal (%) (24 h, replicate 2): 55% and 45% and 25%
Population Pyknosed Nuclei (%) (24 h, replicate 2): 26% and 13% and 22%
Total Cell Count (24 h, replicate 2): 225 and 111 and 256
Population Apoptotic (%) (48 h, replicate 1): 35%
Population Fragmented Nuclei (%) (48 h, replicate 1): 36%
Population Healthy Nuclei (%) (48 h, replicate 1): 46%
Population Hoechst High Intensity Objects (%) (48 h, replicate 1): 67%
Population Membrane Permeable-Phenotype (%) (48 h, replicate 1): 30%
Population Mitochondria Different-Phenotype (%) (48 h, replicate 1): 15%
Population Mitotic Cells (%) (48 h, replicate 1): 64%
Population Normal (%) (48 h, replicate 1): 32%
Population Pyknosed Nuclei (%) (48 h, replicate 1): 16%
Population Tubulin-Different-Phenotype (%) (48 h, replicate 1): 15%
Total Cell Count (48 h, replicate 1): 255
Population Apoptotic (%) (48 h, replicate 2): 71%
Population Fragmented Nuclei (%) (48 h, replicate 2): 60%
Population Healthy Nuclei (%) (48 h, replicate 2): 31%
Population Hoechst High Intensity Objects (%) (48 h, replicate 2): 76%
Population Membrane Permeable-Phenotype (%) (48 h, replicate 2): 65%
Population Mitochondria Different-Phenotype (%) (48 h, replicate 2): 7%
Population Mitotic Cells (%) (48 h, replicate 2): 28%
Population Normal (%) (48 h, replicate 2): 23%
Population Pyknosed Nuclei (%) (48 h, replicate 2): 8%
Total Cell Count (48 h, replicate 2): 348
